Reference: ChEMBL document CHEMBL1143838, “Candida albicans and Candida dubliniensis respond differently to echinocandin antifungal agents in vitro” (2007)
In brackets after ≈: the same amount, converted by molar mass. *1 amine or outer side, *2 acyl side, *3 side chain or, on linkers, in order; H or OH if unused. Where a SMILES comes first, the peptide text is derived from it. Bridges are numbered along the chain shown (N, C = ends). [ ]: non-standard residue; d: D form. The star is where a group is joined. hTyr(3S-OH,4S-OH,3'-OSO3H) = N[C@H](C(=O)O)[C@H](O)[C@@H](O)c1ccc(O)c(OS(=O)(=O)O)c1; Orn(4R-OH,5R-OH) = O=C([C@H](C[C@@H](O)[C@@H](O)N[*:3])N[*:1])[*:2]; Pro(3S-OH,4S-Me) = C[C@H]1CN[C@H](C(=O)O)[C@H]1O; X1 = CCCCCOc1ccc(-c2cc(-c3ccc(C(=O)*)cc3)no2)cc1; Gln(3R-OH) = NC(=O)C[C@@H](O)[C@H](N)C(=O)O; Hyp = O=C(O)[C@@H]1C[C@@H](O)CN1

How the values were obtained:
Assay type in all cases: functional
[1] = system: Candida albicans; experiment: Antifungal activity against Candida albicans HK04M102095 after 24 hrs by CLSI M27-A test
Method in brief: (§1)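 CLSI M27-A broth microdilution with aqueous doubling dilutions of drug. Inoculum grown overnight at 30°C in NGY medium, then added to MOPS-buffered RPMI 1640 at an initial 10^3 yeasts/ml. Incubated 35°C for 24 h. MIC read visually as the lowest concentration giving a marked decrease in visible growth; paradoxical or trailing growth noted.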

[2] = system: Candida dubliniensis; experiment: Antifungal activity against Candida dubliniensis SCS59662 after 24 hrs by CLSI M27-A test
Method in brief: (§2)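 Broth microdilution with echinocandins as aqueous doubling dilutions. Yeasts were grown overnight at 30°C in NGY and seeded at 10^3 yeasts/ml initial concentration in MOPS-buffered RPMI 1640, then incubated at 35°C for 24 h. The MIC was read visually as the lowest concentration giving a marked decrease in visible growth; paradoxical or trailing growth was noted.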

[3] = system: Candida albicans; experiment: Antifungal activity against Candida albicans CAI4RI after 24 hrs by CLSI M27-A test; method in brief: as §1
[4] = system: Candida albicans; experiment: Antifungal activity against Candida albicans T28 after 24 hrs by EUCAST test
Method in brief: (§3)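 EUCAST broth microdilution with aqueous doubling dilutions of drug. Inoculum grown overnight at 30°C in NGY, then added to MOPS-buffered RPMI 1640 with 2% glucose at an initial 10^5 yeasts/ml. Incubated 35°C for 24 h. MICs taken from triplicate spectrophotometric dose-response data as 50% and 80% growth-reduction endpoints.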

[5] = system: Candida dubliniensis; experiment: Antifungal activity against Candida dubliniensis Leic952 after 24 hrs by EUCAST test
Method in brief: (§4)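 Yeasts were grown overnight at 30°C in NGY, then inoculated at 10^5 yeasts/ml initial concentration into MOPS-buffered RPMI 1640 with 2% glucose containing aqueous doubling dilutions of drug. Plates were held at 35°C for 24 h. MICs came from triplicate spectrophotometric dose-response data at 50% and 80% growth-reduction endpoints. Trailing meant a >100-fold gap between these endpoints; paradoxical meant regrowth ≥5% above the curve minimum.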

[6] = system: Candida albicans; experiment: Antifungal activity against Candida albicans NR2 after 24 hrs by CLSI M27-A test; method in brief: as §1
[7] = system: Candida albicans; experiment: Antifungal activity against Candida albicans Y109 after 24 hrs by CLSI M27-A test; method in brief: as §1
[8] = system: Candida dubliniensis; experiment: Antifungal activity against Candida dubliniensis SCS65875C after 24 hrs by EUCAST test; method in brief: as §4
[9] = system: Candida albicans; experiment: Antifungal activity against Candida albicans SCS67023C after 24 hrs by EUCAST test; method in brief: as §3
[10] = system: Candida albicans; experiment: Antifungal activity against Candida albicans NR3 after 24 hrs by CLSI M27-A test; method in brief: as §1
[11] = system: Candida albicans; experiment: Antifungal activity against Candida albicans T25 after 24 hrs by CLSI M27-A test; method in brief: as §1
[12] = system: Candida albicans; experiment: Antifungal activity against Candida albicans CAI4RI after 24 hrs by EUCAST test; method in brief: as §3
[13] = system: Candida albicans; experiment: Antifungal activity against Candida albicans B06-341 after 24 hrs by CLSI M27-A test; method in brief: as §1
[14] = system: Candida dubliniensis; experiment: Antifungal activity against Candida dubliniensis AMCC after 24 hrs by EUCAST test; method in brief: as §3
[15] = system: Candida albicans; experiment: Antifungal activity against Candida albicans NR3 after 24 hrs by EUCAST test; method in brief: as §3
[16] = system: Candida dubliniensis; experiment: Antifungal activity against Candida dubliniensis KR after 24 hrs by EUCAST test; method in brief: as §4
[17] = system: Candida dubliniensis; experiment: Antifungal activity against Candida dubliniensis 75/043 after 24 hrs by EUCAST test; method in brief: as §3
[18] = system: Candida albicans; experiment: Antifungal activity against Candida albicans JIMS146204 after 24 hrs by EUCAST test; method in brief: as §3
[19] = system: Candida albicans; experiment: Antifungal activity against Candida albicans AM2003/0083 after 24 hrs by CLSI M27-A test; method in brief: as §1
[20] = system: Candida albicans; experiment: Antifungal activity against Candida albicans NR4 after 24 hrs by CLSI M27-A test; method in brief: as §1
[21] = system: Candida albicans; experiment: Antifungal activity against Candida albicans T32 after 24 hrs by EUCAST test; method in brief: as §3
[22] = system: Candida dubliniensis; experiment: Antifungal activity against Candida dubliniensis 90/033 after 24 hrs by EUCAST test; method in brief: as §3
[23] = system: Candida dubliniensis; experiment: Antifungal activity against Candida dubliniensis ST after 24 hrs by CLSI M27-A test; method in brief: as §2
[24] = system: Candida dubliniensis; experiment: Antifungal activity against Candida dubliniensis ST after 24 hrs by EUCAST test; method in brief: as §4
[25] = system: Candida albicans; experiment: Antifungal activity against Candida albicans NR4 after 24 hrs by EUCAST test; method in brief: as §3
[26] = system: Candida dubliniensis; experiment: Antifungal activity against Candida dubliniensis J931021 after 24 hrs by EUCAST test; method in brief: as §4
[27] = system: Candida albicans; experiment: Antifungal activity against Candida albicans T32 after 24 hrs by CLSI M27-A test; method in brief: as §1
[28] = system: Candida albicans; experiment: Antifungal activity against Candida albicans JIMS132203 after 24 hrs by CLSI M27-A test; method in brief: as §1
[29] = system: Candida albicans; experiment: Antifungal activity against Candida albicans AM2003/0083 after 24 hrs by EUCAST test; method in brief: as §3
[30] = system: Candida dubliniensis; experiment: Antifungal activity against Candida dubliniensis B71507 after 24 hrs by CLSI M27-A test; method in brief: as §2
[31] = system: Candida dubliniensis; experiment: Antifungal activity against Candida dubliniensis 75/043 after 24 hrs by CLSI M27-A test; method in brief: as §1
[32] = system: Candida albicans; experiment: Antifungal activity against Candida albicans SCS67023C after 24 hrs by CLSI M27-A test; method in brief: as §1
[33] = system: Candida dubliniensis; experiment: Antifungal activity against Candida dubliniensis SCS17154969-1 after 24 hrs by CLSI M27-A test; method in brief: as §2
[34] = system: Candida albicans; experiment: Antifungal activity against Candida albicans SCS68858 after 24 hrs by CLSI M27-A test; method in brief: as §1
[35] = system: Candida dubliniensis; experiment: Antifungal activity against Candida dubliniensis J930936 after 24 hrs by EUCAST test; method in brief: as §4
[36] = system: Candida albicans; experiment: Antifungal activity against Candida albicans T26 after 24 hrs by EUCAST test; method in brief: as §3
[37] = system: Candida dubliniensis; experiment: Antifungal activity against Candida dubliniensis 910Aa after 24 hrs by CLSI M27-A test; method in brief: as §1
[38] = system: Candida albicans; experiment: Antifungal activity against Candida albicans NR2 after 24 hrs by EUCAST test; method in brief: as §3
[39] = system: Candida dubliniensis; experiment: Antifungal activity against Candida dubliniensis FS after 24 hrs by EUCAST test; method in brief: as §4
[40] = system: Candida parapsilosis; experiment: Antifungal activity against Candida parapsilosis ATCC 22019 after 24 hrs by EUCAST test; conditions: Lodderomyces parapsilosis, ATCC 22019, 24 h; method in brief: as §4
[41] = system: Candida albicans; experiment: Antifungal activity against Candida albicans Y109 after 24 hrs by EUCAST test; method in brief: as §3
[42] = system: Candida albicans; experiment: Antifungal activity against Candida albicans B06-341 after 24 hrs by EUCAST test; method in brief: as §3
[43] = system: Candida dubliniensis; experiment: Antifungal activity against Candida dubliniensis IK after 24 hrs by EUCAST test; method in brief: as §4
[44] = system: Candida dubliniensis; experiment: Antifungal activity against Candida dubliniensis AMCC after 24 hrs by CLSI M27-A test; method in brief: as §1
[45] = system: Candida dubliniensis; experiment: Antifungal activity against Candida dubliniensis Leic952 after 24 hrs by CLSI M27-A test; method in brief: as §2

MIC50 [1]: ≤ 0.032 µg/mL
MIC50 [2]: ≤ 0.032 µg/mL
MIC50 [3]: 0.25 µg/mL (≈ 0.197 µM)
MIC50 [4]: ≤ 0.032 µg/mL
MIC50 [5]: 0.063 µg/mL (≈ 0.0496 µM)
MIC50 [6]: 0.25 µg/mL (≈ 0.197 µM)
MIC50 [7]: 0.25 µg/mL (≈ 0.197 µM)
MIC50 [8]: ≤ 0.032 µg/mL
MIC50 [9]: ≤ 0.032 µg/mL
MIC50 [10]: 1 µg/mL (≈ 0.787 µM)
MIC50 [11]: 1 µg/mL (≈ 0.787 µM)
MIC50 [12]: 0.5 µg/mL (≈ 0.394 µM)
MIC50 [13]: ≤ 0.032 µg/mL
MIC50 [14]: ≤ 0.032 µg/mL
MIC50 [15]: 2 µg/mL (≈ 1.57 µM)
MIC50 [16]: ≤ 0.032 µg/mL
MIC50 [17]: ≤ 0.032 µg/mL
MIC50 [18]: ≤ 0.032 µg/mL
MIC50 [19]: ≤ 0.032 µg/mL
MIC50 [20]: 0.25 µg/mL (≈ 0.197 µM)
MIC50 [21]: ≤ 0.032 µg/mL
MIC50 [22]: 0.063 µg/mL (≈ 0.0496 µM)
MIC50 [23]: ≤ 0.032 µg/mL
MIC50 [24]: 0.063 µg/mL (≈ 0.0496 µM)
MIC50 [25]: 0.5 µg/mL (≈ 0.394 µM)
MIC50 [26]: 0.063 µg/mL (≈ 0.0496 µM)
MIC50 [27]: ≤ 0.032 µg/mL
MIC50 [28]: ≤ 0.032 µg/mL
MIC50 [29]: ≤ 0.032 µg/mL
MIC50 [30]: ≤ 0.032 µg/mL
MIC50 [31]: ≤ 0.032 µg/mL
MIC50 [32]: ≤ 0.032 µg/mL
MIC50 [33]: ≤ 0.032 µg/mL
MIC50 [34]: ≤ 0.032 µg/mL
MIC50 [35]: ≤ 0.032 µg/mL
MIC50 [36]: 1 µg/mL (≈ 0.787 µM)
MIC50 [37]: ≤ 0.032 µg/mL
MIC50 [38]: 0.5 µg/mL (≈ 0.394 µM)
MIC50 [39]: 0.063 µg/mL (≈ 0.0496 µM)
MIC50 [40]: 0.5 µg/mL (≈ 0.394 µM)
MIC50 [41]: 0.25 µg/mL (≈ 0.197 µM)
MIC50 [42]: ≤ 0.032 µg/mL
MIC50 [43]: ≤ 0.032 µg/mL
MIC50 [44]: ≤ 0.032 µg/mL
MIC50 [45]: ≤ 0.032 µg/mL
Structure (SMILES): CCCCCOc1ccc(-c2cc(-c3ccc(C(=O)N[C@H]4C[C@@H](O)[C@@H](O)NC(=O)[C@@H]5[C@@H](O)[C@@H](C)CN5C(=O)[C@H]([C@H](O)CC(N)=O)NC(=O)[C@H]([C@H](O)[C@@H](O)c5ccc(O)c(OS(=O)(=O)O)c5)NC(=O)[C@@H]5C[C@@H](O)CN5C(=O)[C@H]([C@@H](C)O)NC4=O)cc3)no2)cc1 [MICAFUNGIN] (X1-[Orn(4R-OH,5R-OH)]T[Hyp][hTyr(3S-OH,4S-OH,3'-OSO3H)][Gln(3R-OH)][Pro(3S-OH,4S-Me)]; lactam 1-C)
